# Screening results deposited in PubChem by Johns Hopkins Ion Channel Center.
# Hits are enriched below; roughly 3.7% of the tested compounds scored in any of these assays.
# KCNK9 block: KCNK9 potassium channel inhibitors, primary screen, HEK293 cells, thallium flux | actives 1.2% (n = 310,000) | B-score at 10 µM | FluxOR thallium flux fluorescence; active compounds read low | AID 488922, 2010;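 active = ratio B-score over 3 SD below the library mean, with starting fluorescence within 5 SD of its mean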;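 also: negative B-score means less thallium flux so channel inhibition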
# Kir21 inh: inhibitors of mouse Kir2.1 inward-rectifier potassium channel; Inward rectifier potassium channel 2 (Mus musculus), P35561; HEK293-Kir2.1, FluxOR thallium flux fluorescence; active compounds read low; B-score at 10 µM; actives 0.85% (n = 310,000);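 active = fluorescence ratio B-score at or below minus 3 SD of library scores, with starting-brightness B-score within 2 SD, cut at about -4.2 in these data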;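 also: channel flux triggered by added potassium and thallium sulfate stimulus; B-score of peak minus minimum fluorescence over baseline after thallium stimulus; more negative B-score means stronger Kir2.1 block with less thallium influx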
# KCNQ1 inh: inhibitors of human KCNQ1 channel, primary screen, cell-based, thallium flux, high-throughput; actives 1.3% (n = 310,000); B-score at 10 µM; CHO-K1 KCNQ1, FluxOR thallium flux fluorescence; active compounds read high; AID 2642, 2010;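 active = compounds whose thallium flux B-score, printed positive for inhibition, exceeds three library SD while starting fluorescence stays within three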;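 also: channel opened by potassium depolarization with thallium stimulus after 20 min compound exposure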
# Target sequence (P51787 whole entry, looked up): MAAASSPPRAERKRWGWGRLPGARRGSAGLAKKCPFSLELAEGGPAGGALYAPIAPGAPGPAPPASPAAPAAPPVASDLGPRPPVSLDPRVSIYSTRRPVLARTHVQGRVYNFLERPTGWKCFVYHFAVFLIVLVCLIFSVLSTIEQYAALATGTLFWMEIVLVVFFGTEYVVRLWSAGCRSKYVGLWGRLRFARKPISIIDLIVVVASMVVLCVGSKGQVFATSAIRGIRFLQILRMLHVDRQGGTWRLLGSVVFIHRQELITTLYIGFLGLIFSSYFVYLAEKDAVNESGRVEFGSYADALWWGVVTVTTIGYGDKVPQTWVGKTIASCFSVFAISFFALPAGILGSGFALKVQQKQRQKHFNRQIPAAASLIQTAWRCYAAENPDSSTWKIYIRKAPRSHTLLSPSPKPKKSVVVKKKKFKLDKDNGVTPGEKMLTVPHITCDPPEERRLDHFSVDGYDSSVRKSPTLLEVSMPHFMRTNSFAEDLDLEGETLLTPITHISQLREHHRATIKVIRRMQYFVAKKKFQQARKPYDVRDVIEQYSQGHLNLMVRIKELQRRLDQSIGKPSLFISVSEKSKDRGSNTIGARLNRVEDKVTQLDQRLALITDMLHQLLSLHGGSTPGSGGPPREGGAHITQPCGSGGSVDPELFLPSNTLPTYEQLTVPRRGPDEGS
# KCNK3 inh: human KCNK3 channel inhibitors, primary screen, CHO cells, FluxOR thallium flux, B-score | FluxOR fluorescence; active compounds read low | B-score at 10 µM | actives 0.84% (n = 340,000) | Potassium channel subfamily K member 3 (Homo sapiens), O14649;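 active = B-score under library mean minus 4 SD, starting fluorescence ratio at most library mean plus 5 SD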;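 also: more negative B-score means stronger inhibition of thallium flux through KCNK3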
# KCNQ1 act: potentiators or activators of KCNQ1 channel, primary screen, cell-based, thallium flux, high-throughput; AID 2648, 2010; actives 0.35% (n = 310,000); CHO-K1 KCNQ1, thallium flux FluxOR fluorescence; active compounds read high; Potassium voltage-gated channel subfamily KQT member 1 (Homo sapiens), P51787; B-score at 10 µM;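 active = fluorescence ratio B-score, a plate-corrected score, at least three library SD, with initial intensity B-score within 5 SD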
#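 Schedule – 37 °C overnight plating, 90-min dark dye load, 20-min compound pretreatment · System – stable KCNQ1 CHO-K1 line · Probe or stimulus – thallium- and potassium-containing depolarizing buffer · Measured by – kinetic FluxOR fluorescence, 10 s baseline plus 110 s post-stimulus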
# hERG protect: hERG rescue from dofetilide block, primary screen, cell-based, CHO-hERG, FluxOR thallium flux, dofetilide IC70; Voltage-gated inwardly rectifying potassium channel KCNH2 (Homo sapiens), Q12809; dofetilide IC70 present; activation (rescue from dofetilide block), less the hit threshold, % at 10 µM; actives 0.51% (n = 310,000);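 active = activation above the mean of controls blocked by dofetilide plus 5 SD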;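 also: thallium influx through hERG after potassium depolarization seen as dye fluorescence rise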
# KCNK9 block conf: KCNK9 potassium channel inhibitors, confirmation, HEK293 cells, thallium flux, duplicate | shares compounds with KCNK9 block | FluxOR thallium flux fluorescence | inhibition, % at 10 µM | actives 43% (n = 4,900) | AID 492992, 2010;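 active = thallium signal inhibited by more than 5 SD of the compound-free buffer control wells, on both duplicate plates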;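 also: 0% = assay buffer control wells without compound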
# Kir21 sel: mouse Kir2.1 channel inhibition, confirmation, selectivity assay for KCNK9 modulator project, cell-based, HEK293, thallium flux | shares compounds with KCNK9 block | Kir2.1 cells, FluxOR thallium flux fluorescence | inhibition, % at 10 µM | actives 4% (n = 4,900) | AID 492993, 2010;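 active = thallium signal drop more than 5 SD beyond the mean of the no-compound control wells, seen in both duplicate plates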;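 also: signal is fluorescence rise after thallium addition divided by baseline fluorescence; plate controls were assay buffer only for no effect and full block by chlorpromazine control for full effect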
# HEK293 Tl ctr: thallium flux in non-induced HEK293 cells, confirmation, counter-screen for KCNK9 inhibitor project, cell-based, second counter screen, non-induced KCNK9-HEK293 | shares compounds with KCNK9 block | FluxOR thallium flux | inhibition, % at 10 µM | actives 40% (n = 4,900) | AID 492997, 2010;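 active = thallium signal drop beyond 5 SD of the untreated control mean, on both duplicate plates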;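 also: plate controls were buffer only IC0 wells for no effect and SID17386958 at its maximal inhibitory level for full effect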
# * = called active by the depositor; i = inactive; nt = not tested or not shown.
SMILES,KCNK9 block,Kir21 inh,KCNQ1 inh,KCNK3 inh,KCNQ1 act,hERG protect,KCNK9 block conf,Kir21 sel,HEK293 Tl ctr
CCOC(=O)NN1C(=O)c2ccccc2NC1c1ccc(OC)c(OC)c1 (stereo not drawn),i,-0.12,i,i,i,-14,nt,nt,nt
CCOc1ccccc1NC(=O)CSc1nc2ccccc2nc1N1CCCC1,-8.6*,-0.09,6*,i,i,-16,i,i,i
CCn1cc(SCC(=O)N2CCc3ccccc32)c2ccccc21,i,-0.76,i,i,i,-7,i,40%*,i
Cc1cc(OCCn2nc(C(=O)O)c3ccccc3c2=O)ccc1C(C)C,i,-0.28,i,i,i,-9,i,i,i
COc1ccccc1N1CCN(C(=O)CSc2ncccc2-c2nc3ccccc3[nH]2)CC1,i,0.39,i,i,i,-16,nt,nt,nt
O=C(CCC1CCCC1)Nc1cccn(Cc2ccccc2Br)c1=O,i,0.33,i,i,i,-9,i,i,26%*
COc1ccc(NC(=O)CCC(=O)c2ccc(F)cc2)cc1,nt,nt,nt,i,nt,nt,nt,nt,nt
CCOc1cc(C(=O)Nc2ncn[nH]2)cc(OCC)c1OCC,i,-0.1,i,i,i,-2,nt,nt,nt
COc1ccccc1NS(=O)(=O)c1cccc(C(=O)N/N=C(\C)c2cccnc2)c1,nt,nt,nt,i,nt,nt,nt,nt,nt
Cc1cccc(/C(N)=N/OC(=O)CCCN2C(=O)c3ccccc3C2=O)c1,i,-1.2,i,i,i,-3,i,i,i
CCOc1ccccc1N1CCN(Cc2ccco2)CC1,i,0.01,i,i,i,-4,nt,nt,nt
C[C@@H](NC(=O)c1nc[nH]c1C(=O)N(C)Cc1ccccc1)c1ccccc1,nt,nt,nt,i,nt,nt,nt,nt,nt
COc1ccc2cc(C(=O)C3CCCN(C(=O)CCc4ccccn4)C3)ccc2c1 (stereo not drawn),i,2.5,i,i,i,-21,i,i,i
CSCCC(NC(=O)c1ccco1)C(=O)OCC(=O)N1c2ccccc2NC(=O)C1(C)C (stereo not drawn),nt,nt,nt,i,nt,nt,nt,nt,nt
c1ccc(CC2CCN(Cc3nc(-c4ccccc4)no3)CC2)cc1,i,-1.4,i,i,i,-12,i,i,i
COc1ccc(NC2CCCN(C(=O)CCc3ccccc3F)C2)cc1 (stereo not drawn),i,-1.9,i,i,i,-7,i,i,i
O=C(COc1ccc(-n2cnnn2)cc1)Nc1ccccc1OC(F)F,nt,nt,nt,i,nt,nt,nt,nt,nt
Cc1cccc(NC(=O)CSc2n[nH]c(-c3ccncc3)n2)c1C,i,-0.52,i,i,i,-12,nt,nt,nt
NS(=O)(=O)c1ccc(CCNCC(=O)NC2CC2)cc1,i,0.72,i,i,i,-10,nt,nt,nt
COc1ccc(C(CNC(=O)c2ccc3c(c2)OCCO3)N(C)C)cc1 (stereo not drawn),i,-2.6,i,i,i,-6,nt,nt,nt
Cc1cc(C(=O)N2CCCC(C(=O)c3ccc4ccccc4c3)C2)nn1C (stereo not drawn),i,-0.27,i,i,i,-6,i,i,i
CCCN1CCCc2cc(CN(CCCN3CCOCC3)C(=O)Nc3ccc(OCC)cc3)ccc21,i,0.02,i,i,i,-1,i,i,i
CC1=CCC[C@@H]2[C@@](C)(CC/C(C)=C/C(=O)O)[C@H](C)CC[C@@]12C,i,-0.32,i,i,i,-1,i,i,i
COC(=O)c1ccccc1C(=O)N(Cc1cccnc1)CC1CCCN(C2CCCCC2)C1 (stereo not drawn),i,-0.16,i,i,i,-8,nt,nt,nt
CCC1CCCCN1C(=O)CSc1nc2ccsc2c(=O)n1Cc1ccccc1 (stereo not drawn),i,-0.67,i,i,i,-23,i,i,i
SMILES,KCNK9 block,Kir21 inh,KCNQ1 inh,KCNK3 inh,KCNQ1 act,hERG protect,KCNK9 block conf,Kir21 sel,HEK293 Tl ctr
Cc1cc(C(=O)Nc2cccc3ccccc23)co1,i,0.7,i,i,i,-10,nt,nt,nt
O=C(CCS(=O)(=O)Cc1ccccc1)N1CCc2ccccc2C1,i,2,i,i,i,-8,i,i,i
CC(C)Oc1ccc(Cc2cnc(N)nc2N)cc1,i,-0.71,i,i,i,-12,nt,nt,nt
Cc1ccc(S(=O)(=O)N2CCN(C(=O)CSc3ncc(C(F)(F)F)cc3Cl)CC2)cc1,i,-2.3,i,i,i,-6,i,i,i
COc1ccc(-c2noc3c2-c2nc(C4CCCCC4)sc2CC3)cc1,i,-1.8,i,i,i,-16,i,i,24%*
COc1ccc(Br)c(C(=O)OCC(=O)NC2CCCCCC2)c1,nt,nt,nt,i,nt,nt,nt,nt,nt
O=C1ON=C(c2ccc(Cl)c([N+](=O)[O-])c2)/C1=C/c1cccc([N+](=O)[O-])c1O,nt,nt,nt,i,nt,nt,nt,nt,nt
O=S(=O)(c1ccccc1)N1CCN(Cc2cccc(Br)c2)CC1,i,1.2,i,i,i,-6,nt,nt,nt
CCCCN(C(=O)CSc1c(C)c(C)cc(C)c1C)c1c(N)n(CCC)c(=O)[nH]c1=O,nt,nt,nt,i,nt,nt,nt,nt,nt
